Test results reported in the EternaBench riboswitch data.

Tested on: MS2 coat protein
Assay: apparent Kd, MS2 coat protein; higher = weaker binding; RNA-MaP array; FMN 200 µM where present
How it was run: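 The apparent Kd is reported as the median of filtered per-cluster binding-curve fits. To get these curves, designs transcribed by stalled E. coli RNA polymerase on Illumina sequencing-chip clusters were titrated with SNAP-549-labelled MS2 coat protein from 0.7 or 1.5 nM, doubling to 3 µM. Titrations were run without and then with constant ligand in 100 mM Tris-HCl pH 7.5, 80 mM KCl, 4 mM MgCl2, BSA, DTT, yeast tRNA and Tween-20, and green signal was normalised to red-channel RNA signal and control-cluster median Fmax.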

[1] = designed as: OFF switch for flavin mononucleotide, no ligand
[2] = ligand present: flavin mononucleotide, designed as: OFF switch for flavin mononucleotide
[3] = designed as: ON switch for flavin mononucleotide, no ligand
[4] = ligand present: flavin mononucleotide, designed as: ON switch for flavin mononucleotide

Sequence	apparent Kd [1] [µM]	apparent Kd [2] [µM]	apparent Kd [3] [µM]	apparent Kd [4] [µM]
GGUUGGCGAGGAUAUACAUGAGGAUCACCCAUGUGGUCCUGUGGCUGGUCUUGCCUUUGUAGAAGGCGCGGGUC	0.105	0.111	–	–
ACAUACAUGACAUGACAUGAGGAUCACCCAUGUCCAUGUUACAAGGAUAUGUACAUGAAACAUGUACAGAAGGUGUAUUGGACU	0.0131	0.018	–	–
UCCUCACAUGAGGAUCACCCAUGUGAGGAUAUGGGCCCGGGCCCGUUCGGGCCCGGGCCCAGAAGGCACUGGGU	0.0421	0.019	–	–
GUUACAUGAGGAUCACCCAUGUAUGUGUGGGAGUAAGUGUCUUAGGAUAUCUAUCAUUUAAUAUAAGAGAAGGAAGAUUGUUGU	–	–	0.109	0.14
AAUAGAAAGAUUAAUAUGAUUACAUGAGGAUCACCCAUGUAUAAGGAUAUCGACGUCAAUGACGUCGAGAAGGUAUACAUAAUA	0.0157	0.034	–	–
GUGGCUGUUAGGCUUGCGUCGGCGACAGAAGGCCAACAUGAGGAUCACCCAUGUACAAAGACCAUGGAGGAUAUGUUGCCAAUG	–	–	0.0582	0.00754
AUGACGGCAGGAUAUACAUGAGGAUCACCCAUGUAAAUUUUUCGUUUACCUUGACCGUGUAGAAGGGCCCAACC	0.0145	0.0161	–	–
AUUAUUGACAUAGGAUAUUGUUACAUGAGGAUCACCCAUGUUAUUUGGGAACUAGGAAUAUUUUACAAGAAGGAUGUUGUUAAA	–	–	0.091	0.0793
UUUUACAUAGGAUAUAGUUUGUUGUACAUGAGGAUCACCCAUGUUGUUGGUUGUGCUGUUCUAGAAGGAUGUUUCU	0.0444	0.0338	–	–
GGUUAUUGCAAGGAUAUGCUUUUUUUUGAUAUUGCAGAAGGUGCAACAUGAGGAUCACCCAUGUUGGAUGGGUU	0.119	0.162	–	–
GUGCACACUCGAGGAUAUCGGAGUUUUCUUCUUCGAGAAGGCGAUUCGUGCCGUGUUAUUUUGGACAUGAGGAUCACCCAUGUG	–	–	0.0934	0.0345
AUAUCUUGUCAAGGAUAUGUUGUAUUGAUCUGAAAACAUGAGGAUCACCCAUGUAUACGGUGGGAACAGAAGGUGAAUGUAGAA	0.532	0.674	–	–
UGGCUACAUGAGGAUCACCCAUGUCAGGAUAUGCCGUCGGCUUGCGUUCGUCGUUUGGGUAGAAGGGACUGCGG	0.0831	0.0915	–	–
AAAUACGUUUCGUAGCAGUGUCAUCGAGAAGGCCCUGACAUGAGGAUCACCCAUGUUGUUACAUGGGAGGAUAUCGAUGAUAAA	–	–	0.0162	0.00552
GAAGAGACAGGAUAUACAUGAGGAUCACCCAUGUGAGGAUGUUGGAGGCGGAGGAGGUGUAGAAGGGUCAAAGA	0.0312	0.0287	–	–
AUGUUGAGCAGUGUAUUAAGAUCACAUGAGGAUCACCCAUGUAGAAGGCACGAGCUGAUCGCUCGUGAGGAUAUACAUCACUGC	0.0103	0.11	–	–
AGCUGUGGCCGAGGAUAUCUAUCCCAAAUAACCGAAAUAUAAUCGGACAUGAGGAUCACCCAUGUAGAGAAGGCGGUCUCAGCA	–	0.0351	–	–
GUACGCUCAGGAUAUCAAGGGCUGUACAUGAGGAUCACCCAUGUUAUCUUGGUGUCAGCGUGAGAAGGGAGGGAAA	0.026	0.0327	–	–
UUAUUAUAUGUAGGAUAUGCGUAUUAUUGUUAUGCAGAAGGACAUGAGGAUCACCCAUGUAUAUUAUUGUUGUAUAUUAUAUAU	0.0235	0.043	–	–
CCAGUGUUAGGAUAUGAUACUAAUGGAUAGCAUUCCGCAGUUUAGAAGGGACAUGAGGAUCACCCAUGUACGGG	0.144	0.139	–	–
GUUUUAUAAGAGAAGGAGGACUUCAUGAGGAUCACCCAUGUGUUAGUACUUAGGAUAUUUGAUAACAUGAGGAUCACCCAUGUC	–	–	0.0276	0.0277
UAAAUCUUGUAAGGAUAUACACGAGAUUCAAGUGUAGAAGGUACUUACAUGAGGAUCACCCAUGUAUACAUGGAUAUUAGAUAU	–	–	0.142	0.0389
CGCUAAGAGAACGAUACGAAUAGACAUGAGGAUCACCCAUGUAGAAGGACAACGGAAUAAACGUUGUAGGAUAUACAUUUAGCG	0.0174	0.0453	–	–
ACGACUGUCAUAGGAUAUGGUUACAUGAGGAUCACCCAUGUCAAGGGUCUAACUAAGUAUAGCUACUAGAAGGAUGAUAGUCGA	0.143	0.116	–	–
